Assay results from different studies.
BDKRB1: B1 bradykinin receptor (BDKRB1, Homo sapiens, UniProt P46663)
mraY: mraY (Staphylococcus aureus, UniProt Q2FZ93)
TSSK1B: Testis-specific serine/threonine-protein kinase 1 (TSSK1B, Homo sapiens, UniProt Q9BXA7)
DCLK3: Serine/threonine-protein kinase DCLK3 (DCLK3, Homo sapiens, UniProt Q9C098)

The inhibition of `CCN1/C(=C/C(C)=O)Sc2ccc(F)cc21` is reported as 0% (BDKRB1; ligand displacement, radioligand; 10 µM).
`CCCCCCC#Cc1cncc(-c2nnc(SCc3cc([N+](=O)[O-])cc([N+](=O)[O-])c3)n2C2CCNCC2)c1` gave an inhibition of greater than 80% (mraY; cell-free assay, inhibitor; 250 µM).
The inhibition of `NC/C(=C\F)COc1cccc(Cn2c(=S)[nH]c(=O)c3[nH]cnc32)c1` is reported as less than 50% (BDKRB1; ligand displacement, radioligand; 10 µM).
`CCCC[C@H](NC(=O)[C@H](Cc1c[nH]c2ccccc12)N(C)C(=O)C1(O)C[C@H](O)[C@@H](NC(C)=O)[C@H]([C@H](O)[C@H](O)CO)O1)C(=O)N[C@@H](CC(=O)O)C(=O)N[C@@H](Cc1cccc(Br)c1)C(N)=O` (stereo partly drawn) gave an Emax of 102% (Gastrin/cholecystokinin type B receptor (CCKBR, Homo sapiens, UniProt P32239); β-arrestin recruitment, agonist; HTLA).
The remaining binding of `COc1ccc2oc(-c3ccc4nc(N)oc4c3)c/c(=N\c3ccccc3NC(=O)CCN)c2c1` is reported as 100% (TSSK1B; binding; 1 µM).
`N#Cc1ccc(NC(=O)Nc2ccccc2)cc1` has a remaining binding of 83% (TSSK1B; cell-free assay, competition with immobilised ligand; 25 µM).
`C1=C/COCc2cc(ccc2OCCN2CCCC2)Nc2nccc(n2)-c2cccc(c2)COC/1` gave a remaining binding of 63% (Activin receptor type-2B (ACVR2B, Homo sapiens, UniProt Q13705); binding; 0.1 µM).
For `C[C@]1(O)CCCN(c2nc(Nc3ccc(S(=O)(=O)N[C@H]4CC[C@H](CN5CCN(c6ccc(C7CCC(=O)NC7=O)cc6F)CC5)CC4)cc3F)ncc2C(F)(F)F)C1` (stereo partly drawn), the remaining binding was 43% (DCLK3; binding, competition with immobilised ligand; 1 µM).
`CCCCCCC#Cc1cncc(-c2nnc(SCc3ccc([N+](=O)[O-])cc3)n2CCCN)c1` gave an inhibition of 82% (mraY; cell-free assay, inhibitor; 250 µM).
For `Cc1cc(-c2ccnc3[nH]cc(F)c23)cc(F)c1[C@@]1(O)[C@H](C)CN(C2CCS(=O)(=O)CC2)C[C@@H]1C`, the remaining activity was 31.3% (Rho-associated protein kinase 1 (ROCK1, Homo sapiens, UniProt Q13464); enzyme activity, inhibitor; 15 nM).
For `Cc1cc(S(=O)(=O)N[C@H]2CC[C@H](CN3CCN(c4ccc(C5CCC(=O)NC5=O)cc4F)CC3)CC2)ccc1Nc1ncc(C(F)(F)F)c(N2CCC[C@](C)(O)C2)n1` (stereo partly drawn), the remaining binding was 28% (DCLK3; binding, competition with immobilised ligand; 1 µM).
With `CCCCCCC#Cc1cncc(-c2nnc(SCc3ccc([N+](=O)[O-])o3)n2CCO)c1` the inhibition was 61% (mraY; cell-free assay, inhibitor; 250 µM).
With `C[C@]1(O)CCCN(c2nc(Nc3ccc(S(=O)(=O)N[C@H]4CC[C@H](CN5CCN(c6ccc(C7CCC(=O)NC7=O)cc6F)CC5)CC4)cc3Cl)ncc2C(F)(F)F)C1` (stereo partly drawn) the remaining binding was 52% (DCLK3; binding, competition with immobilised ligand; 1 µM).
`CCCCCCC#Cc1cncc(-c2nnc(SCc3ccc(Cl)cc3)n2CCCN)c1` has an inhibition of 34% (mraY; cell-free assay, inhibitor; 250 µM).
For `CCCCC(=O)Nc1ccc(-c2ccc3ncn(CCC)c(=O)c3c2)cn1`, the remaining binding was 79% (Serine/threonine-protein kinase SIK1 (SIK1, Homo sapiens, UniProt P57059); binding, competition with immobilised ligand; 0.5 µM).
